Measurements from different studies.
Lines come from different studies, so protocols differ.
Observed: metabolic stability
Host: human

c1ccc(C2CCN(c3nc(-c4cnn5c4CCCC5)nc4ccccc34)C2)nc1 (stereo not drawn)  microsomal CLint (liver microsomes): 176 µL/min/mg
CNS(=O)(=O)Cc1ccc2[nH]cc(CCN(C)C)c2c1  hepatocyte CLint (hepatocytes; 5 µM): 2.8 µL/min/10⁶ cells
C=CC(=O)Nc1cc(Nc2nccc(Nc3cc(Cl)c(F)cc3C(C)(C)O)n2)c(OC)cc1N1CC[C@@H](N(C)C)C1  hepatocyte CLint (hepatocytes): 3.3 µL/min/10⁶ cells
c1ccc(-c2nc(Nc3ccn4nccc4c3)c3ccccc3n2)nc1  microsomal CLint (liver microsomes): 120 µL/min/mg
O=c1[nH]c(=S)n(Cc2ccc(Cl)cc2CNCC(F)(F)F)c2cc[nH]c12  hepatocyte CLint (hepatocytes): 4.3 µL/min/10⁶ cells
Fc1ccccc1Nc1nc(-c2ccccn2)nc2ccccc12  microsomal CLint (liver microsomes): 88 µL/min/mg
COc1cc(OC)cc(N(CCNC(C)C)c2ccc3ncc(-c4cnn(C)c4)nc3c2)c1  hepatocyte CLint (hepatocytes): 2.53 µL/min/10⁶ cells
NCc1ccccc1  hepatocyte CLint (hepatocytes; 5 µM): 16.7 µL/min/10⁶ cells
N#Cc1ccccc1-c1nc(N2CCC(c3ccccn3)C2)c2ccccc2n1 (stereo not drawn)  microsomal CLint (liver microsomes): 350 µL/min/mg
COc1ccc(-c2nc3ccc(OC)cn3c2Nc2ccc(F)cc2)nc1  microsomal CLint (liver microsomes; 3 µM, pH 7.4): 44 µL/min/mg
CCCN(CCC)CCc1cccc2c1CC(=O)N2  hepatocyte CLint (hepatocytes; 1 µM): 1.7 µL/min/10⁶ cells
COc1ccnc(-c2nc3ccccn3c2Nc2ccc(F)cc2)c1  microsomal CLint (liver microsomes; 3 µM, pH 7.4): 120 µL/min/mg
C[C@H]1C[C@@H](N2C(=N)N[C@](C)(c3cccc(NC(=O)c4cccc(C#N)c4)c3Cl)CC2=O)CCO1  hepatocyte CLint (hepatocytes; 0.5 µM): 5 µL/min/10⁶ cells
COc1ccnc(-c2nc3ccc(OC)cn3c2Nc2ccc(F)cc2)c1  microsomal CLint (liver microsomes; 3 µM, pH 7.4): 240 µL/min/mg
C[C@H]1C[C@@H](N2C(=N)N[C@](C)(c3cccc(Nc4ccc(C5CC5)nc4)c3Cl)CC2=O)CCO1  hepatocyte CLint (hepatocytes; 0.5 µM): 16 µL/min/10⁶ cells
CN(c1ccc(F)cc1)c1c(-c2cc(Cl)ccn2)nc2ccccn12  microsomal CLint (liver microsomes; 3 µM, pH 7.4): 190 µL/min/mg
C[C@@H](N)c1cc(Cl)ccc1Cn1c(=S)[nH]c(=O)c2[nH]ccc21  hepatocyte CLint (hepatocytes): < 1 µL/min/10⁶ cells
Fc1ccc(Nc2c(-c3cccnn3)nc3ccccn23)cc1  microsomal CLint (liver microsomes; 3 µM, pH 7.4): 64 µL/min/mg
Fc1ccc(Nc2nc(-c3ccccn3)nc3ccccc23)cc1  microsomal CLint (liver microsomes): 67 µL/min/mg
CC(C)(C)[Si](C)(C)OCCN(c1ccc(F)cc1)c1c(-c2ccccn2)nc2ccccn12  microsomal CLint (liver microsomes; 3 µM, pH 7.4): > 300 µL/min/mg
c1ccc(CCNc2nc(-c3ccccn3)nc3ccccc23)nc1  microsomal CLint (liver microsomes): 42 µL/min/mg
